The values below come from ChEMBL document CHEMBL4765448, “Multiple biological active 4-aminopyrazoles containing trifluoromethyl and their 4-nitroso-precursors: Synthesis and evaluation” (Eur J Med Chem, 2020).

In series [1] the test system is Streptococcus pyogenes. As to the kind of experiment: Antibacterial activity against Streptococcus pyogenes. It counts as functional.
Series [2] deals with Citrobacter braakii. As to the kind of experiment: Antibacterial activity against Citrobacter braakii. The series is classed as functional.
The test system of series [3] is Klebsiella pneumoniae. The series is described as follows: Antibacterial activity against Klebsiella pneumoniae. The series is classed as functional.
Series [4] relates to Shigella flexneri. The series is described as follows: Antibacterial activity against Shigella flexneri. The series is classed as functional.
The subject of series [5] is Pseudomonas aeruginosa. As to the kind of experiment: Antibacterial activity against Pseudomonas aeruginosa. It counts as functional.
The subject of series [6] is Trichophyton rubrum. As to the kind of experiment: Antifungal activity against Trichophyton rubrum. It counts as functional.
For series [7], the system named is Nannizzia gypsea. As to the kind of experiment: Antifungal activity against Trichophyton gypseum. The series is classed as functional.
The subject of series [8] is Candida albicans. The series is described as follows: Antifungal activity against Candida albicans. The series is classed as functional.
In series [9] the test system is Epidermophyton floccosum. As to the kind of experiment: Antifungal activity against Epidermophyton floccosum. The series is classed as functional.
Series [10] relates to Trichophyton violaceum. The series is described as follows: Antifungal activity against Trichophyton violaceum. The series is classed as functional.
The subject of series [11] is Microsporum canis. The series is described as follows: Antifungal activity against Microsporum canis. The series is classed as functional.
The test system of series [12] is Trichophyton interdigitale. The series is described as follows: Antifungal activity against Trichophyton mentagrophytes var. interdigitale. It counts as functional.
Series [13] relates to Escherichia coli. As to the kind of experiment: Antibacterial activity against Escherichia coli. The series is classed as functional.
The subject of series [14] is Rattus norvegicus. As to the kind of experiment: Analgesic activity in rat assessed as prolongation of latency period at 25 mg/kg, ip measured after 1 hr by hot-plate test relative to control. It counts as functional, organism-based. The procedure, abridged: (§1)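 Hot-plate test in rats. Compounds were given by intraperitoneal injection. Latency was read at 1 h and, for some compounds, also at 2 h after dosing. Results are expressed as % prolongation of the latent period versus vehicle-treated control. Significance was given as p-values.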
On the technique in general: Hot-plate and tail-flick tests time the reaction to a heat stimulus.

Series [15] concerns Staphylococcus aureus. As to the kind of experiment: Antibacterial activity against Staphylococcus aureus. It counts as functional.
In series [16] the test system is Rattus norvegicus. The series is described as follows: Antiinflammatory activity in rat model of carrageenan-induced paw edema assessed as inhibition of hind paw swelling at 25 mg/kg, ip measured after 5 hrs. The series is classed as functional, organism-based. (In the carrageenan paw model, swelling and tenderness develop within hours.)
Series [17] deals with Neisseria gonorrhoeae. The series is described as follows: Antibacterial activity against Neisseria gonorrhoeae. It counts as functional.
Series [18] in a line: Acute toxicity in mouse at 300 mg/kg, ip administered as single dose. The series is classed as organism-based. The following applies: in vivo. The procedure, abridged:
(§2)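 Mice, single intraperitoneal dose, following OECD Guideline for testing of chemicals; three mice per dose level; doses tested 10–300 mg/kg. Read-out is the number of survivors out of 3, used to estimate the expected LD50 range.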

In series [19] the test system is Trichophyton tonsurans. As to the kind of experiment: Antifungal activity against Trichophyton tonsurans. It counts as functional.
Series [20] deals with Proteus vulgaris. As to the kind of experiment: Antibacterial activity against Proteus vulgaris. It counts as functional.
Series [21] has as its system Serratia marcescens. As to the kind of experiment: Antibacterial activity against Serratia marcescens. It counts as functional.
The test system of series [22] is Rattus norvegicus. The series is described as follows: Antiinflammatory activity in rat model of carrageenan-induced paw edema assessed as inhibition of hind paw swelling at 10 mg/kg, ip measured after 1 hr relative to control. It counts as functional.
Series [23] can be described thus: Acute toxicity in mouse at 70 mg/kg, ip administered as single dose. It counts as organism-based. The following applies: in vivo. The procedure, abridged: as §2
The test system of series [24] is Rattus norvegicus. As to the kind of experiment: Analgesic activity in rat assessed as prolongation of latency period at 10 mg/kg, ip measured after 1 hr by hot-plate test relative to control. It counts as functional. The procedure, abridged:
as §1

Series [25] deals with Rattus norvegicus. As to the kind of experiment: Antiinflammatory activity in rat model of carrageenan-induced paw edema assessed as inhibition of hind paw swelling at 10 mg/kg, ip measured after 3 hrs relative to control. The series is classed as functional.
Series [26] is described as follows: Acute toxicity in mouse at 60 mg/kg, ip administered as single dose. It counts as organism-based. The following applies: in vivo. The procedure, abridged:
as §2

The subject of series [27] is Rattus norvegicus. As to the kind of experiment: Antiinflammatory activity in rat model of carrageenan-induced paw edema assessed as inhibition of hind paw swelling at 15 mg/kg, ip measured after 1 hr relative to control. The series is classed as functional.
For series [28], the system named is Erythrocyte. As to the kind of experiment: Antioxidant activity in human erythrocytes assessed as protection against AAPH-induced hemolysis at 400 uM preincubated for 20 mins followed by AAPH addition and measured after 2 hrs by spectrophotometric method relative to control. It counts as functional. The following applies: time 140 min, 2.333 h. The procedure, abridged:
(§3)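 Erythrocyte hemolysis assay with AAPH as the free-radical initiator, testing 50 and 400 µM. Results are expressed as relative protection of membranes against oxidative damage, each the mean of two independent experiments.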

A short description of series [29]: Antioxidant activity assessed as AAPH scavenging activity by measuring residual fluorescence at 50 uM measured at 1 min interval for 30 mins by ORAC fluorescein assay relative to control. It counts as functional. The procedure, abridged: (§4)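 ORAC-FL assay with fluorescein as the probe and AAPH as the peroxyl radical generator. The loss of fluorescence over time was followed, and the result is given as % fluorescence restored at 10 and 50 µM. Each value is the mean of two independent experiments.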

In series [30] the test system is Rattus norvegicus. As to the kind of experiment: Antiinflammatory activity in rat model of carrageenan-induced paw edema assessed as inhibition of hind paw swelling at 15 mg/kg, ip measured after 3 hrs relative to control. The series is classed as functional.
In series [31] the test system is Erythrocyte. The series is described as follows: Antioxidant activity in human erythrocytes assessed as protection against AAPH-induced hemolysis at 50 uM preincubated for 20 mins followed by AAPH addition and measured after 2 hrs by spectrophotometric method relative to control. It counts as functional. The following applies: time 140 min, 2.333 h. The procedure, abridged: as §3

Series [32] concerns Mycobacterium tuberculosis. The series is described as follows: Antitubercular activity against Mycobacterium tuberculosis H37Rv. It counts as functional. The procedure, abridged:
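Mycobacterium tuberculosis strain H37Rv; minimum inhibitory concentration (MIC) taken as the lowest level needed to inhibit bacterial growth; isoniazid and pyrazinamide served as reference drugs.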

Series [33] deals with Rattus norvegicus. The series is described as follows: Antiinflammatory activity in rat model of carrageenan-induced paw edema assessed as inhibition of hind paw swelling at 15 mg/kg, ip measured after 5 hrs. It counts as functional, organism-based.
Series [34] has as its system Rattus norvegicus. The series is described as follows: Analgesic activity in rat assessed as prolongation of latency period at 15 mg/kg, ip measured after 1 hr by hot-plate test relative to control. It counts as functional. The procedure, abridged: as §1
In series [35] the test system is NHDF. As to the kind of experiment: Cytotoxicity against HDF cells. The following applies: nhdf. It counts as cell-based, Homo sapiens.
Series [36] in a line: Selectivity index, ratio of IC50 for HDF cells to IC50 for human HeLa cells. The series is classed as toxicity. The following applies: HDF cells versus HeLa cells, read-out: Ratio IC50.
Series [37] can be described thus: Antioxidant activity assessed as AAPH scavenging activity by measuring residual fluorescence at 10 uM measured at 1 min interval for 30 mins by ORAC fluorescein assay relative to control. It counts as functional. The procedure, abridged:
as §4

Series [38] concerns HeLa. As to the kind of experiment: Cytotoxicity against human HeLa cells. It counts as functional, cell-based.
A short description of series [39]: Antioxidant activity assessed as trolox equivalent of ABTS radical scavenging activity measured after 1 hr by UV-vis spectrophotometric method. It counts as functional. The procedure, abridged:
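ABTS cation-radical decolorization was read spectrophotometrically as the fall in absorbance after 1 h. Trolox was the reference. TEAC was taken as the ratio of concentration-response slopes, test/Trolox, and IC50 was also derived. Data are mean ± SEM, n = 3.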

Converted amounts (≈) assume the structure as drawn. The source made the active and inactive calls. The rule behind the calls is not given here.

`Cc1ccc(-c2c(N=O)c(C(F)(F)F)nn2-c2ccc(S(N)(=O)=O)cc2)cc1`: the MIC in [1] was more than 250 µg/mL; in [2] it was more than 250 µg/mL; in [3], more than 250 µg/mL; in [4], more than 250 µg/mL; in [5], more than 250 µg/mL; in series [6] it was 200 µg/mL (≈ 487 µM). For the same compound, the MIC is 200 µg/mL (≈ 487 µM) in series [7]; more than 200 µg/mL in [8]; 200 µg/mL (≈ 487 µM) in [9]; more than 200 µg/mL in series [10]; 200 µg/mL (≈ 487 µM) in [11]; 200 µg/mL (≈ 487 µM) in series [12]. Also, the minimum inhibitory concentration (MIC) in [13] is more than 250 µg/mL; in series [15], more than 250 µg/mL; in series [17], 31.2 µg/mL (≈ 76 µM); in series [19] it was 200 µg/mL (≈ 487 µM); in series [20], more than 250 µg/mL; in series [21] it was more than 250 µg/mL. Moreover, the result in series [14] and in series [16] was inactive. Besides, the Activity result in series [18] was “Non-Toxic”.
For the compound `O=C(O)Cc1ccccc1Nc1c(Cl)cccc1Cl` [DICLOFENAC], the figures for the inhibition in vivo at 10 mg/kg in [22] and in series [25] were 53.9% and 61.8%, respectively. The Activity result in [23] is recorded as “Non-Toxic”; in series [24] it was 57.1%.
For `Cl.Cn1nc(C(F)(F)F)c(N)c1-c1ccccc1`, the MIC is more than 250 µg/mL in series [1]; more than 250 µg/mL in series [2]; more than 250 µg/mL in series [3]; more than 250 µg/mL in [4]; more than 250 µg/mL in series [5]; 200 µg/mL in series [6]. Also, the minimum inhibitory concentration (MIC) was more than 200 µg/mL in [7]; 12.5 µg/mL in series [32]; more than 200 µg/mL in series [8]; 200 µg/mL in series [9]; 200 µg/mL in series [10]; 200 µg/mL in series [11]. In addition, the minimal inhibitory concentration (MIC) in [12] was more than 200 µg/mL; in series [13], more than 250 µg/mL; in series [15], more than 250 µg/mL; in series [17], more than 250 µg/mL; in series [19] it was more than 200 µg/mL; in [20], more than 250 µg/mL. This compound also returned a minimum inhibitory concentration (MIC) in series [21] of more than 250 µg/mL. Moreover, the Activity entry in series [26] is “Non-Toxic”; in series [29], 79%; in series [34] it was 100.74%; in [37] it was 38.2%; in series [38], “Dose-dependent effect”. Further, the inhibition in vivo at 15 mg/kg was found to be 54.3% in series [27] and 32.9% in series [30]. Further, the “fold change (FC)” value in [28] is reported as 1.11; in [31] it was 1.19. In series [33], the result was Active. For the same compound, the IC50 entry in series [35] was “Not Active”; in [38] (Homo sapiens, HeLa, read-out: IC50), 74 nM. The selectivity ratio in [36] was more than 1350. The outcome in series [39] was inactive.

By MIC is commonly meant the least concentration at which growth counts as inhibited. The low end stands for greater potency, the high end for weaker potency. A word on the inhibition in vivo: it is the relative decrease from the control value, in per cent. The IC50 is the midpoint of a concentration-inhibition curve.
